The source of these data is ChEMBL document CHEMBL1821702, “8,8-Dimethyldihydroberberine with improved bioavailability and oral efficacy on obese and diabetic mouse models” (Bioorg Med Chem, 2010).

Activity calls are given as the source filed them.

In general, half-life refers to the time needed for the level to fall by half in the phase considered.

A short description of data set [1]: Half life in 12 hrs fasting Sprague-Dawley rat at 10 mg/kg, po. In kind it is ADME, organism-based. More on the design: dose 10 mg/kg, route oral. The following applies: in vivo. The essentials: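 Male Sprague–Dawley rats were fasted 12 h and gavaged at 10 mg/kg. Blood was taken retro-orbitally into heparin tubes from pre-dose to 24 h. Plasma levels of parent and of berberine/dihydroberberine were measured by LC–MS/MS.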

Data set [2] has as its system Mus musculus. Briefly: Antiobese activity in C57BLKS/J-db/db mouse assessed as decrease in plasma triglyceride level at 50 mg/kg/day, po […]. In kind it is functional. On the set-up: scale not given: the % may be the effect or the level left. The essentials:
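db/db mice were gavaged once daily in 0.5% microcrystalline cellulose/1.6% lactose vehicle for 6 weeks and killed after the final dose. Plasma triglycerides were measured with a colorimetric triglyceride assay kit.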

The test system of data set [3] is L6. Kind of data set: Increase in glucose uptake in rat differentiated L6 myotubes at 2.5 uM after 1 hr. The class given is functional. The essentials:
(§1)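 Fully differentiated L6 myotubes were serum-starved 2 h, then treated with compound for 15 min to 2 h (dose series at 1 h). Glucose uptake was measured relative to DMSO control. Mean of three independent experiments ± SE.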

Data set [4] deals with Mus musculus. Briefly: Toxicity in C57BLKS/J-db/db mouse assessed as change in food intake at 50 mg/kg/day, po for 6 weeks. The class given is organism-based. More on the design: route oral. The following applies: in vivo, 1008 h. In outline:
(§2)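 db/db mice (half male, half female) were dosed by oral gavage daily for 6 weeks in 0.5% microcrystalline cellulose/1.6% lactose vehicle. Body weight and food intake were recorded daily. Mice were killed after the final dose, and liver and fat depots were weighed and expressed relative to body weight.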

In data set [5] the test system is L6. Kind of data set: Increase in glucose uptake in rat differentiated L6 myotubes after 15 mins. The class given is functional. In outline:
as §1

For data set [6], the system named is Mus musculus. Kind of data set: Toxicity in C57BLKS/J-db/db mouse assessed as change in adipose tissue mass at 50 mg/kg/day, po for 6 weeks. On the set-up: route oral. To be noted: in vivo, 1008 h. In kind it is organism-based. The essentials: as §2
In data set [7] the test system is Mus musculus. Kind of data set: Antidiabetic activity in C57BLKS/J-db/db mouse assessed as alleviation of glucose tolerance at 50 mg/kg/day, po for 3 weeks measured after 90 mins by intraperitoneal glucose tolerance test. In kind it is functional, organism-based. In outline: (§3)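 Male and female C57BLKS/J-db/db mice, randomized at 6 weeks of age by body weight and fed glucose, were gavaged once daily in vehicle (0.5% microcrystalline cellulose, 1.6% lactose). For ipGTT, D-glucose was given at 2 g/kg ip, and blood glucose was read by glucometer at 0, 15, 30, 60, 90 and 120 min.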

In data set [8] the test system is L6. Kind of data set: Increase in glucose uptake in rat differentiated L6 myotubes at 10 uM in presence of 100 nM PI-3 kinase inhibitor wortmannin.
In data set [9] the test system is Mus musculus. Briefly: Antidiabetic activity in C57BLKS/J-db/db mouse assessed as reduction of fasting blood glucose level at 50 mg/kg/day, po for 3 weeks. The class given is functional. On the set-up: scale not given: the % may be the effect or the level left.
The subject of data set [10] is L6. Kind of data set: Increase in intracellular AMP:ATP ratio in rat differentiated L6 myotubes after 1 hr. In kind it is functional, cell-based. The essentials:
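Differentiated L6 myotubes were serum-starved 2 h and incubated 1 h with increasing concentrations. Intracellular AMP, ADP and ATP were measured and the AMP:ATP ratio calculated, with berberine 5 µM as positive control. Three independent experiments ± SE.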

Data set [11] has as its system Mus musculus. Briefly: Antidiabetic activity in C57BLKS/J-db/db mouse assessed as alleviation of glucose tolerance at 50 mg/kg/day, po for 3 weeks measured after 120 mins by intraperitoneal glucose tolerance test. In kind it is functional, organism-based. In outline: as §3
The test system of data set [12] is Mus musculus. Briefly: Toxicity in C57BLKS/J-db/db mouse assessed as change in body weight at 50 mg/kg/day, po for 6 weeks. The class given is organism-based. More on the design: route oral. The following applies: in vivo, 1008 h. The essentials:
as §2

For a further data set, the species on record is Rattus norvegicus. Kind of data set: Inhibition of electron transport protein complex 1-mediated cellular respiration in rat liver mitochondria assessed as consumption of oxygen at 2.5 to 40 uM using pyruvate as substrate. The essentials: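 Mitochondria isolated from rat liver. Complex I substrates 5 mM pyruvate plus 2 mM malate, with excess ADP (2.4 mM). Oxygen consumption read as dose–response. Three independent experiments, n = 5–7.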

In data set [13] the test system is Mus musculus. Briefly: Antidiabetic activity in high fat diet-fed C57BL/6J mouse assessed as increase in glucose tolerance at 15 mg/kg/day, po for 4 weeks measured after 120 mins by intraperitoneal glucose tolerance test. In kind it is functional, organism-based. In outline: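 High-fat-diet (60 kcal%, 8 weeks) male C57BL/6J mice were randomized by body weight and fed glucose, then dosed orally once daily in cellulose/lactose vehicle. ipGTT was done at 4 weeks: D-glucose 2 g/kg ip, glucometer readings at 0, 15, 30, 60, 90 and 120 min. n = 5–8.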

Turning to `COc1ccc2c(c1OC)C(C)(C)[N+]1=C(C2)c2cc3c(cc2CC1)OCO3.[Cl-]` [8,8-dimethyldihydroberberine], the half-life in data set [1] is 2.9 h. Besides, the Activity with Mus musculus [2] is reported as 38%; with L6 [3], 48%; in the data set with Mus musculus [4], “Non-toxic”; in the data set with L6 [5], 28%; in the data set with Mus musculus [6], “Non-toxic”; with Mus musculus [9] it was 24%. Also, the Activity entry with L6 [10] was “Dose-dependent effect”; in the data set with Mus musculus [12], “Non-toxic”. The result in the data set with Mus musculus [7], in the data set on L6 [8], in the data set on Mus musculus [11] and with Mus musculus [13] was Active. The inhibition result in the data set listed under Rattus norvegicus was “Dose-dependent effect”.
